Assay results as given in ChEMBL document CHEMBL1124185, “Studies on some derivatives of oxamniquine” (1988).

Key:
Type in all cases: functional
[1] = tested on: Schistosoma mansoni; test: Percent [3H]uridine incorporation relative to controls for a dose of 75 ug/mL against hycanthone-resistant schistosomes
[2] = tested on: Schistosoma mansoni; test: Percent [3H]uridine incorporation relative to control at 50 ug/mL against hycanthone-sensitive schistosomes (% worms surviving in culture)
Procedure, shortened: (§1)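 Hycanthone-sensitive Schistosoma mansoni worms exposed to compound in vitro. [3H]uridine incorporation into the worms was measured and expressed relative to untreated controls. Worm survival in culture was scored in parallel.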

[3] = tested on: Schistosoma mansoni; test: Percent [3H]uridine incorporation relative to controls for a dose of 100 ug/mL against hycanthone-sensitive schistosomes.(% warms surviving in culture).; procedure, shortened: as §1
[4] = tested on: Schistosoma mansoni; test: Percent [3H]uridine incorporation relative to controls for a dose of 50 ug/mL against hycanthone-resistant schistosomes
[5] = tested on: Schistosoma mansoni; test: Percent [3H]uridine incorporation relative to controls for a dose of 100 ug/mL against hycanthone-resistant schistosomes
[6] = tested on: Schistosoma mansoni; test: Percent [3H]-uridine incorporation relative to controls for a dose of 100 ug/mL against hycanthone-sensitive schistosomes (% warms surviving in culture).; procedure, shortened: as §1
[7] = in the assay text read “at 75 ug/mL” for “at 50 ug/mL”

Row | Structure (SMILES) | Incorporation [1] [%] | Incorporation [2, 7] [%] | Incorporation [3] [%] | Incorporation [4] [%] | Incorporation [5] [%] | Incorporation [2] [%] | Incorporation [6] [%]
1 | CC(C)NCC1CCc2cc(/C=N/NS(=O)(=O)c3ccc([N+](=O)[O-])cc3)c([N+](=O)[O-])cc2N1 (stereo not drawn) | 96 | 49 | – | – | – | – | –
2 | Cc1ccc(S(=O)(=O)N/N=C/c2cc3c(cc2[N+](=O)[O-])NC(CNC(C)C)CC3)cc1 (stereo not drawn) | – | – | 32 | 102 | 100 | 60 | –
3 | CNC(=O)OCc1cc2c(cc1[N+](=O)[O-])NC(CNC(C)C)CC2 (stereo not drawn) | – | – | – | 100 | 100 | 22 | 21
4 | COc1ccc(S(=O)(=O)N/N=C/c2cc3c(cc2[N+](=O)[O-])NC(CNC(C)C)CC3)cc1 (stereo not drawn) | 106 | 53 | – | – | – | – | –
5 | Cc1cc(C)c(S(=O)(=O)N/N=C/c2cc3c(cc2[N+](=O)[O-])NC(CNC(C)C)CC3)c(C)c1 (stereo not drawn) | – | – | 20 | 100 | 100 | 24 | –
6 | CC(C)NCC1CCc2cc(CO)c([N+](=O)[O-])cc2N1 (stereo not drawn) [OXAMNIQUINE] | – | – | – | 97 | – | 14 | –
